The nature of data set [1]: Retardation factor of the compound using C6H6-MeOH-AcOH at ratio of 45:30:1 as solvent system by thin layer chromatography. Format: physicochemical.
A short description of data set [2]: Retardation factor of the compound using CHCl3-MeOH at ratio of 3:1 as solvent system by thin layer chromatography. The format is physicochemical.
Data set [3] can be described thus: Retardation factor of the compound using CHCl3-MeOH at ratio of 1:1 as solvent system by thin layer chromatography. The format is physicochemical.
The nature of data set [4]: Retardation factor of the compound using C6H6-MeOH-AcOH at ratio of 9:6:1 as solvent system by thin layer chromatography. The format is physicochemical.
Data set [5] can be described thus: Retardation factor of the compound using CHCl3-MeOH at ratio of 6:1 as solvent system by thin layer chromatography. Format: physicochemical.
Data set [6] can be described thus: Retardation factor of the compound using C6H6-MeOH-AcOH at ratio of 9:3:1 as solvent system by thin layer chromatography. Format: physicochemical.
Data set [7] concerns L1210. The data set is described as follows: Antitumor activity against mouse L1210 cells xenografted in mouse assessed as increase in median host lifespan at 15 mg/kg, ip administered q3d on days 1, 4 and 7. Format: functional. Conditions: route intraperitoneal. The essentials:
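L1210 murine leukemia, 10^5 cells implanted ip; drug given ip on days 1, 4 and 7 after implantation, as disodium salt in aqueous solution. Five mice per treated group, 15 untreated controls. Read-out is the percent increase in median survival time over untreated mice.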

Data set [8] deals with L1210. As to the kind of experiment: Anticancer activity against mouse L1210 cells xenografted in mouse assessed as increase in median host survival at 120 mg/kg, ip administered q3d on days 1, 4, 7. Particulars: route intraperitoneal. The format is functional.
Another data set concerns CCRF-CEM. The data set is described as follows: Growth inhibition of human CCRF-CEM cells. The format is functional. Conditions: read-out: ID50 (the source's name). The essentials: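 Human lymphoblastic leukaemia CCRF-CEM cells were grown in culture with the compound, and the concentration giving 50% growth inhibition (ID50) was reported in µg/mL.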
The next data set has as its system Mus musculus. As to the kind of experiment: Toxicity in mouse xenografted with mouse L1210 cells assessed as body weight loss at 80 to 160 mg/kg, ip administered q3d on days 1,4 and 7. The format is organism-based. Set-up: dose 80-160 mg/kg, route intraperitoneal. Particulars: in vivo. The procedure, abridged:
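Mice were implanted ip with 10^5 L1210 cells and dosed ip on days 1, 4 and 7 after implantation. Soluble compounds were dissolved in freshly prepared 0.005 M sodium phosphate, pH 7.4; an insoluble one was suspended in 10% Tween 80. Groups had five mice, with 15 untreated controls, and body weight loss was scored as toxicity.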

The subject of data set [9] is L1210. As to the kind of experiment: Antitumor activity against mouse L1210 cells xenografted in mouse assessed as increase in median host lifespan at 160 mg/kg, ip administered q3d on days 1, 4 and 7. Format: functional. Conditions: route intraperitoneal. The essentials:
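Mice implanted ip with 10^5 L1210 leukemia cells. Drug was dissolved in 0.005 M sodium phosphate buffer, pH 7.4, freshly prepared before use, and injected ip on days 1, 4 and 7 after implantation. The dose range tested was 20–160 mg/kg. Five mice per group, 15 controls. Read-out is the percent increase in median life span versus untreated mice.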

Values after ≈ are worked out from the molar mass of the structure shown.

Turning to `CCOC(=O)CCC(NC(=O)CCC(NC(=O)c1ccc(N(C)Cc2cnc3nc(N)nc(N)c3n2)cc1)C(=O)NC(CCC(=O)OCC)C(=O)OCC)C(=O)OCC` (mixture of isomers), the Rf in [1] was determined as 0.82; in [2], 0.77; in data set [3] it was 0.82; in [4], 0.68; in [5], 0.4; in [6], 0.47.
With `CN(Cc1cnc2nc(N)nc(N)c2n1)c1ccc(C(=O)N[C@@H](CCC(=O)[O-])C(=O)[O-])cc1.[Na+].[Na+]` [METHOTREXATE SODIUM], the Activity in the data set with L1210 [7] is on record as 60%.
`CCOC(=O)CC[C@H](NC(=O)CC[C@H](NC(=O)c1ccc(N(C)Cc2cnc3nc(N)nc(N)c3n2)cc1)C(=O)O)C(=O)OCC` [listing 1 of 2 here]: in the data set with L1210 [8], the survival at 120 mg/kg was found to be 77%.
Take `CCOC(=O)CC[C@H](NC(=O)c1ccc(N(C)Cc2cnc3nc(N)nc(N)c3n2)cc1)C(=O)N[C@@H](CCC(=O)OCC)C(=O)OCC`: the Rf in data set [2] stood at 0.73; in data set [3], 0.79; in data set [5], 0.4. Also, the IC50 in the data set with CCRF-CEM was determined as 0.85 µg/mL (≈ 1.27 µM).
For `CCOC(=O)CC[C@H](NC(=O)CC[C@@H](NC(=O)c1ccc(N(C)Cc2cnc3nc(N)nc(N)c3n2)cc1)C(=O)N[C@@H](CCC(=O)OCC)C(=O)OCC)C(=O)OCC`, the Rf in data set [2] is given as 0.77; in data set [3], 0.82; in data set [5] it was 0.43. The IC50 with CCRF-CEM turned out to be 9 µg/mL (≈ 10.9 µM).
In the case of `CN(Cc1cnc2nc(N)nc(N)c2n1)c1ccc(C(=O)N[C@@H](CCC(=O)O)C(=O)O)cc1` [METHOTREXATE], in the data set with CCRF-CEM, the IC50 came out at 0.003 µg/mL (≈ 0.0066 µM).
For `CCOC(=O)CC[C@H](NC(=O)CC[C@H](NC(=O)c1ccc(N(C)Cc2cnc3nc(N)nc(N)c3n2)cc1)C(=O)O)C(=O)OCC` [listing 2 of 2 here], the Activity entry in the data set on Mus musculus is “Toxic”; with L1210 [9], 40%. The Rf in data set [1] is listed as 0.44; in data set [2], 0.02; in data set [3] it was 0.23; in [4] it was 0.35; in [5], 0.01; in data set [6], 0.2. The IC50 with CCRF-CEM was 0.88 µg/mL (≈ 1.38 µM).
As to `CCOC(=O)CC[C@H](NC(=O)CC[C@H](NC(=O)c1ccc(N(C)Cc2cnc3nc(N)nc(N)c3n2)cc1)C(=O)OCC)C(=O)OCC`, the values for the Rf in [2], in data set [3] and in [5] were 0.76, 0.79 and 0.44, respectively. For the same compound, in the data set with CCRF-CEM, the IC50 worked out at 1.8 µg/mL (≈ 2.7 µM).
In the same order, the values of `CCOC(=O)CC[C@H](NC(=O)CC[C@H](NC(=O)c1ccc(N(C)Cc2cnc3nc(N)nc(N)c3n2)cc1)C(=O)N[C@@H](CCC(=O)OCC)C(=O)OCC)C(=O)OCC` are 0.78, 0.82, 0.46 and 3.8 µg/mL (≈ 4.61 µM).
Turning to `CCOC(=O)CC[C@H](NC(=O)[C@H](CCC(=O)O)NC(=O)c1ccc(N(C)Cc2cnc3nc(N)nc(N)c3n2)cc1)C(=O)OCC`, the values for the Activity entry in the data set with Mus musculus and with L1210 [9] were “Toxic” and 10%, respectively. For the same compound, the Rf in data set [1] is on record as 0.58; in data set [2], 0.1; in data set [3], 0.28; in [4] it was 0.46; in [5] it was 0.04; in [6] it was 0.31. Besides, the IC50 in the data set on CCRF-CEM was over 10 µg/mL.
